In general, IC50 refers to the concentration needed to halve the response being measured.

For assay [1], the species on record is Rattus norvegicus. Kind of assay: Compound was evaluated for its inhibitory concentration against hydrogen peroxide- induced oxidative neuronal damage in primary cultured rat cortical cells. It counts as functional, cell-based. In outline: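 Cortical cultures from rat, 12–14 days in vitro, were HBSS-washed and exposed to H2O2 for 5 min, with compound at various concentrations present during the exposure. Cultures were then washed and kept in MEM plus 21 mM glucose at 37 °C, 95% air/5% CO2.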

The species named for assay [2] is Rattus norvegicus. Nature of the assay: Compound was evaluated for its inhibitory concentration against [Fe2+]/AA- induced oxidative neuronal damage in primary cultured rat cortical cells. It counts as functional, cell-based. In short, it runs like this: (§1)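 Primary rat cortical cultures at 12–14 days in vitro were HBSS-washed and exposed for 2 h to Fe2+ (100 μM)/ascorbic acid (25 μM), with compound at various concentrations present during the insult. Cultures were then washed and held in MEM plus 21 mM glucose at 37 °C, 5% CO2.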

The species entered for assay [3] is Rattus norvegicus. Nature of the assay: Compound was tested for its inhibitory concentration against formation of lipid peroxides in rat brain homogenates by thiobarbituric acid reactive substances (TBARS) assay according to the method of Stocks. Format: functional. In outline:
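Lipid peroxidation was run on rat brain homogenate (pH 7.4) supernatant after 1000 × g for 10 min. It was started with 0.02 mM FeCl2 and 0.25 mM ascorbic acid for 30 min at 37 °C and stopped with perchloric acid. After re-centrifugation, the supernatant was reacted with 0.5% TBA at 80 °C for 1 h, cooled, and read at 532 nm.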

The species named for assay [4] is Rattus norvegicus. Nature of the assay: Compound was tested for its DPPH radical scavenging activity in rat brain homogenates. It counts as functional. (In general: The DPPH test is a chemical assay of radical scavenging.)
The species named for assay [5] is Rattus norvegicus. Nature of the assay: Compound was evaluated for its inhibitory concentration against X/XO- induced oxidative neuronal damage in primary cultured rat cortical cells. Format: functional, cell-based. In short, it runs like this:
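Primary rat cortical cultures at 12–14 days in vitro were washed with HBSS and exposed for 10 min to xanthine (0.5 mM)/xanthine oxidase (10 mU/mL), with compound at various concentrations present during the insult. They were then washed and kept in MEM plus 21 mM glucose at 37 °C, 5% CO2.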

The species entered for assay [6] is Rattus norvegicus. Nature of the assay: Neuroprotective action was estimated in terms of its inhibitory concentration against superoxide and hydroxyl radicals measured by the leakage of cytoplasmic enzyme lactate dehydrogenase (LDH). It counts as functional.
Assay [7] is filed under the species Rattus norvegicus. Nature of the assay: Neuroprotective action was estimated in terms of its inhibitory concentration against superoxide and hydroxyl radicals measured by the leakage of cytoplasmic enzyme lactate dehydrogenase (LDH); found highly potent. It counts as functional.
The species named for assay [8] is Rattus norvegicus. Nature of the assay: Neuroprotective action was estimated in terms of its inhibitory concentration against [Fe2+]/AA- induced toxicity. Format: functional. In outline: as §1

For `Cc1ccc(CCCNC(=O)Cc2cc(O)c(O)c(O)c2)cc1C`, the half-maximal inhibitory concentration (IC50) stood at 35 µM in the assay listed under Rattus norvegicus [1]; 26.8 µM in the assay listed under Rattus norvegicus [2]; 1.81 µM in the assay filed under Rattus norvegicus [3]; 21.3 µM in the assay filed under Rattus norvegicus [4]; 34.8 µM in the assay listed under Rattus norvegicus [5].
`Cc1c(C)c2c(c(C)c1O)CC[C@@](C)(CCC[C@H](C)CCC[C@H](C)CCCC(C)C)O2` [ALPHA-TOCOPHEROL] registered an IC50 in the assay filed under Rattus norvegicus [3] of 4.68 µM.
In the assay filed under Rattus norvegicus [3], `Cc1cc(C(C)(C)C)c(O)c(C(C)(C)C)c1` [BUTYLATED HYDROXYTOLUENE] showed an IC50 of 4.03 µM.
As for `Cc1ccc(CCCNC(=O)/C=C/c2ccc(O)c(O)c2)cc1C`, the IC50 worked out at 5.91 µM in the assay listed under Rattus norvegicus [1]; 23.7 µM in the assay filed under Rattus norvegicus [2]; 1.11 µM in the assay filed under Rattus norvegicus [3]; 34.3 µM in the assay filed under Rattus norvegicus [4]; 2.54 µM in the assay listed under Rattus norvegicus [5].
As to `Cc1ccc(CCCNC(=O)Cc2ccc(O)c(O)c2)cc1C`, the IC50 in the assay filed under Rattus norvegicus [1] is 6.03 µM; in the assay filed under Rattus norvegicus [2] it was 2.4 µM; in the assay filed under Rattus norvegicus [6] it was 2.4 µM; in the assay listed under Rattus norvegicus [3] it was 2.6 µM; in the assay listed under Rattus norvegicus [4], 31 µM; in the assay listed under Rattus norvegicus [5] it was 3.3 µM. The IC50 in the assay listed under Rattus norvegicus [7] was 2.4 µM.
As to `COc1cc(/C=C/C(=O)NCCCc2ccc(C)c(C)c2)ccc1O`, the IC50 was 9.94 µM in the assay filed under Rattus norvegicus [3] and 82.2 µM in the assay filed under Rattus norvegicus [4].
As for `CCCCOc1cc(CC(=O)NCCCc2ccc(C)c(C)c2)ccc1O`, the IC50 in the assay listed under Rattus norvegicus [3] is 9.28 µM; in the assay listed under Rattus norvegicus [4], 162 µM; in the assay filed under Rattus norvegicus [8], 4.2 µM.
On to `COc1cc(CC(=O)NCCCc2ccc(C)c(C)c2)ccc1O`, for which the IC50 came to 25.9 µM in the assay filed under Rattus norvegicus [3] and 179 µM in the assay listed under Rattus norvegicus [4].
As for `Cc1ccc(CCCNC(=O)Cc2ccc(O)c(OC(C)C)c2)cc1C`, the concentration for half-maximal inhibition (IC50) is 19.4 µM in the assay filed under Rattus norvegicus [3], over 300 µM in the assay listed under Rattus norvegicus [4] and 34.2 µM in the assay filed under Rattus norvegicus [8].
Consider `Cc1c(C)c2c(c(C)c1O)CCC(C)(C(=O)O)O2` (stereo unspecified) [TROLOX], for which the values for the IC50 in the assay filed under Rattus norvegicus [1], in the assay filed under Rattus norvegicus [2] and in the assay listed under Rattus norvegicus [5] were 330 µM, 431 µM and 202 µM, respectively.
As to `COc1cc(CC(=O)NCCCc2ccc(C)c(C)c2)cc(OC)c1O`, the IC50 was 11.8 µM in the assay listed under Rattus norvegicus [3] and 50.1 µM in the assay listed under Rattus norvegicus [4].
`COc1cc(/C=C/C(=O)NCCCc2ccc(C)c(C)c2)cc(OC)c1O`: the IC50 in the assay listed under Rattus norvegicus [3] was 3.41 µM; in the assay filed under Rattus norvegicus [4] it was 89.1 µM; in the assay listed under Rattus norvegicus [8], 5.4 µM.
As to `Cc1ccc(CCCNC(=O)Cc2ccc(O)c(Oc3ccccc3)c2)cc1C`, the IC50 was 32 µM in the assay listed under Rattus norvegicus [3] and over 300 µM in the assay listed under Rattus norvegicus [4].
For `CCOc1cc(CC(=O)NCCCc2ccc(C)c(C)c2)ccc1O`, the results for the IC50 in the assay filed under Rattus norvegicus [3] and in the assay filed under Rattus norvegicus [4] were 24 µM and 182 µM, respectively.
